In publication PMC6044948 (ACS Omega, 2017):
Converted amounts (≈) assume the structure as drawn.

Columns and labels:
[1] = Intrinsic solubility of CPT/HCPT; type: physicochemical; conditions: PBS (CPT); NaD2PO4 buffer (HCPT), aqueous buffer, thermodynamic from solid
Procedure, shortened: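 Excess solid stirred at room temperature, then undissolved material removed by centrifugation. In PBS: stirred 6 h; supernatant quantified by UV–vis against an absorbance standard curve. In NaD2PO4 (10 mM, pD 7.4): stirred 3 h; supernatant quantified by 1H NMR integration against a known concentration of 1,3,5-benzenetricarboxylic acid as internal reference.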

[2] = Solubility enhancement assay with WP6; type: physicochemical; conditions: for solubility at 3 h: NaD2PO4 buffer with WP6, pH 7.4; for solubility enhancement in the presence of WP6: versus intrinsic solubility
Procedure, shortened: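 Excess solid test compound stirred 3 h at room temperature in NaD2PO4 (10 mM, pD 7.4) containing a known concentration of pillararene host. Undissolved drug removed by centrifugation. Supernatant drug quantified by 1H NMR integration against subsequently added 1,3,5-benzenetricarboxylic acid as internal reference. Each point in triplicate; phase solubility diagrams plotted; enhancement taken relative to intrinsic solubility.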

[3] = tested on: Hela cells; test: In vitro cytotoxicity against cancer cells, CCK-8 assay; type: cell-based; conditions: Homo sapiens, 24 h
Procedure, shortened: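 HeLa cells seeded at 4 × 10^3/well and cultured 12 h, then given fresh medium with free test compound, pillararene host alone, or host-loaded test compound for 24 h. Drug range 5 × 10–4–5 × 101 μM; host alone 5 × 10–3–5 × 102 μM. CCK-8 added for 3 h, OD read at 450 nm. Viability was set relative to a medium-only control (100%). IC50 is the concentration giving 50% viability. Mean ± SD, n = 6; Student's t test.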

Row | Structure (SMILES) | solubility [1] [µM] | solubility at 3 h [2] [µM] | solubility enhancement in the presence of WP6 [2] [times] | IC50 [3] [µM]
1 | CC[C@@]1(O)C(=O)OCc2c1cc1n(c2=O)Cc2cc3ccccc3nc2-1 [CPT, 20-(S)-camptothecin] | 5 (≈ 1.74 µg/mL) | > 1000 | 380 | 0.8
2 | CC[C@@]1(O)C(=O)OCc2c1cc1n(c2=O)Cc2cc3cc(O)ccc3nc2-1 [HCPT, 10-hydroxycamptothecin] | 29 (≈ 10.6 µg/mL) | > 1000 | 40 | 1.3
